Only some compounds are listed: those with a hit (about 2.3% of all), similar ones and a draw of the others.
V1R ag counter = counter-screen for oxytocin receptor agonists: human V1a receptor agonists. CHO-V1R cells, Fluo-8 calcium fluorescence, agonist mode; 0% DMSO, 100% 3 nM vasopressin. activation, % at 3 µM. 320,000 tested, 0.25% active;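 active means activation above the mean activation of all tested compounds plus 3 SD, per screening run, cut at about 20% in these data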;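 further: signal is peak over basal fluorescence ratio across a 100 second FLIPR read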
TAAR1 agonist = human TAAR1 agonism. Q96RJ0. CHO RD-HGA16 TAAR1, Fluo-8 calcium fluorescence; vehicle wells 0%, saturating PEA agonist 100%. 360,000 tested, 0.99% active. activation, % at 3 µM;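 active means activation above the mean activation of all test compounds in the run plus 3 SD, cut at about 38% in these data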
Target sequence (Q96RJ0 whole entry, looked up): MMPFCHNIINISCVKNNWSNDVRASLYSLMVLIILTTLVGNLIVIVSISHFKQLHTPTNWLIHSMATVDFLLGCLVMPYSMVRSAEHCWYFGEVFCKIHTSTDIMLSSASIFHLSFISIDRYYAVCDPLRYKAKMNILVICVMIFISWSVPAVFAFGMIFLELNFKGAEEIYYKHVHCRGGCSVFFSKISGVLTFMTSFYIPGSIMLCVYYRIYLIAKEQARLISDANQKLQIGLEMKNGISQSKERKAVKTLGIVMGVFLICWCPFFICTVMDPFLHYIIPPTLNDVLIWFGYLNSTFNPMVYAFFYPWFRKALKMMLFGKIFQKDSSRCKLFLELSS
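Benchmarks: low control DMSO, high control PEA (EC100); System: CHO RD-HGA16 cells carrying human TAAR1 plus Gα16; Detection: Fluo-8 fluorescence, 5 s baseline then 140 s kinetic read; Schedule: 17-24 h plating, Fluo-8 75 min 37 °C, 30 min RT; Read-out basis: % activation from peak over basal fluorescence ratio, DMSO-to-PEA scaled.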
TAAR1 antag = antagonists of human TAAR1; Q96RJ0; CHO RD-HGA16 TAAR1, Fluo-8 calcium fluorescence, antagonist; inhibition, % at 3 µM; 360,000 tested, 1.5% active;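 active means inhibition above a per-plate cutoff, the mean inhibition of test compounds on that plate plus 3 SD, cut at about 49% in these data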;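 further: 0% = DMSO plus EC80 beta-PEA response and 100% = DMSO alone without agonist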
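System: RD-HGA16 CHO cells with stable hTAAR1 and Gα16 | Probe or stimulus: EC80 β-phenethylamine stimulus | Dosing: 3 µM, single point | Times: Dye loading 75 min at 37 °C, then 30 min room temperature | Measured by: Fluo-8 calcium-sensitive fluorescence | Read-out basis: % inhibition of agonist calcium response | Replicates: n of 1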
OXTR ag = agonists of human oxytocin receptor; CHO-OTR cells, Fluo-8 calcium fluorescence; normalized: DMSO 0%, oxytocin 100%; activation, % at 3 µM; 320,000 tested, 0.32% active; AID 2435;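 active means activation above the mean of all tested compounds plus 3 SD, cutoff set per screening run, cut at about 20% in these data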;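 further: peak over basal fluorescence ratio from a 100 s FLIPR kinetic read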
Target sequence (P30559 whole entry, looked up): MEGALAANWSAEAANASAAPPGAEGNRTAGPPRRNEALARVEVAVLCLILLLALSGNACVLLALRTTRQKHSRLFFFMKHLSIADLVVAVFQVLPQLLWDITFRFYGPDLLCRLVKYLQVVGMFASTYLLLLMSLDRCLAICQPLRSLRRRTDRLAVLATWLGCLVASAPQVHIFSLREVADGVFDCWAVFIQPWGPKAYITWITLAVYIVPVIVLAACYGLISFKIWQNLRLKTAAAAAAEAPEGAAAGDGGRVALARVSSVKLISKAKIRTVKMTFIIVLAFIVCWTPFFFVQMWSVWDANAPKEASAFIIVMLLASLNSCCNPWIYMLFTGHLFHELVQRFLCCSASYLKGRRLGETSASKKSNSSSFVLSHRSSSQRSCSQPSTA
OXTR potentiator = potentiates the human oxytocin receptor response; P30559; CHO-OTR cells, Fluo-8 calcium fluorescence, potentiator mode; 0% = oxytocin EC15, 100% = EC100; activation, % at 3 µM; 320,000 tested, 0.061% active; AID 2445;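 active means activation above that plate's cutoff, the mean activation of tested compounds plus 3 SD, cut at about 6.6% in these data, passing the limit was not always enough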;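 further: 100% uses oxytocin at 75 nM as the full agonist control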
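Dosing: Single dose, 3.0 µM nominal final compound concentration | Material: Human OTR in CHO cells | Technique: Kinetic Fluo-8 calcium fluorescence | Benchmarks: EC15 oxytocin alone as 0%, 75 nM oxytocin as 100% | Probe or stimulus: Oxytocin at about EC15, sub-maximal agonist stimulus | Incubation: Compound 6 min at room temperature before oxytocin, 100 s read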
* marks the source's active call; other numbers are inactive results; · = no result shown.

SMILES	V1R ag counter	TAAR1 agonist	TAAR1 antag	OXTR ag	OXTR potentiator
CC(O)CN(CC(C)O)c1ccc2c(c1)Cc1cc([N+](=O)[O-])ccc1-2 (centres undefined)	·	92.9*	79.3*	·	·
Cc1ccc2nc(CN(C)C(=O)[C@@H](Cc3ccccc3)NC(=O)[C@H]3O[C@@H](n4cnc(C(N)=O)n4)[C@H](O)[C@@H]3O)[nH]c2c1	·	0.5	-21.4	·	·
Cc1ccc(SCn2nnc3ccccc3c2=O)c(C)c1	-0.8	-2.2	-1.3	-0.2	-3.3
CCNC(=O)N1CCN(c2ccc(N3CCN(C(=O)NCC)[C@H](C)C3)c(C)c2)[C@H](C)C1	·	-0.9	-16.7	·	·
COc1ccc(S(=O)(=O)c2nnn(-c3cccc(Cl)c3)c2N)cc1	10.8	46.2*	3.6	9.8	-17.9
O=C(CSc1nnnn1C1CC2CCC1C2)Nc1ccnc2ccccc12 (centres undefined)	10.6	25.2	52.2*	17.0	-18.2
Cc1ccccc1NC(=O)c1cc(-c2ccco2)nc2ccccc12	·	6.9	59.8*	·	·
CC(Cc1ccccc1)NC(=O)C1CCCNC1=O (centres undefined)	0.0	10.7	-1.0	0.8	3.2
Cc1ccc(-n2nc3c(=O)n(CCCC(=O)NCCc4ccccc4C)nc(C)c3c2C)cc1	2.5	40.4*	-22.4	-1.1	-5.9
Cc1ccccc1C1=CC(=O)CC(C)(C)C1=O	·	0.0	12.0	·	·
COc1ccc(N(CC(=O)NCCSCc2ccccc2C)S(=O)(=O)c2ccccc2)cc1	1.8	4.7	51.6*	3.5	-15.5
Cc1ccc(-n2ccnc(SCC(=O)NCCc3ccccc3)c2=O)cc1F	0.1	37.5*	-36.9	-1.9	-9.0
NC(CCc1ccccc1)c1csc(Nc2ccc(C(=O)NCCO)cc2)n1 (centres undefined)	·	1.6	1.5	·	·
CC1C=CCC2C(=O)N(c3cccc(C(=O)Nc4ccc(Br)cc4)c3)C(=O)C12 (centres undefined)	3.9	3.7	49.8*	1.1	-9.3
Cc1ccc(N(C)S(=O)(=O)c2ccc3c(c2)NC(=O)C(C)S3)cc1 (centres undefined)	3.5	5.9	13.7	-0.3	-10.9
COc1ccccc1NC(=O)COC(=O)C1CC1	0.5	5.8	-27.4	0.2	-8.7
O=C(NNC(=S)NC(=O)c1ccccc1)c1cccnc1	-0.3	2.2	-17.4	-0.6	-2.3
COc1ccccc1NC1=C(Cl)C(=O)N(c2ccccc2)C1=O	-0.4	-2.0	5.0	-2.4	-6.0
CC(=NO)c1ccc2c(c1)Cc1cc([N+](=O)[O-])ccc1-2	·	0.7	-11.0	·	·
O=C(CNc1cccc(S(=O)(=O)N2CCCCCC2)c1)Nc1cccc([N+](=O)[O-])c1	10.0	8.5	56.0*	14.5	-11.0
c1ccc(COc2ccc(-c3cc4nc(NCCCn5ccnc5)ccn4n3)cc2)cc1	·	14.7	53.0*	·	·
O=[N+]([O-])c1ccc(N=Nc2c(Cl)cc(O)cc2Cl)cc1	12.7	3.4	58.8*	17.6	-9.4
COc1ccc(CCNC(=O)c2cccc(S(=O)(=O)N3CCCCC3)c2)cc1	2.4	2.8	-22.2	1.2	1.9
Cn1c(N)c(Sc2ccc(F)cc2)c(=O)n(C)c1=O	0.1	1.1	-0.5	0.1	-4.8
Clc1ccc(C2CSc3c4ncnc-4ncn32)cc1 (centres undefined)	0.6	1.4	-19.9	-0.1	1.1
SMILES	V1R ag counter	TAAR1 agonist	TAAR1 antag	OXTR ag	OXTR potentiator
COc1ccc2sc(-c3ccccc3OC)c(-c3ccc(SC)cc3)c2c1	·	4.7	-28.2	·	·
CN(C)c1ccc(NC(=O)Nc2ccc3snnc3c2)cc1	9.0	22.0	57.9*	10.2	-31.7
Cc1nn(-c2ccccc2)c2nc(N)c(C#N)c(-c3ccc(O)c(O)c3)c12	5.4	8.4	50.8*	4.2	-10.8
COC(=O)C1=C(C)N(C)C(=NCc2ccccc2C(F)(F)F)NC1c1ccc(Cl)cc1 (centres undefined)	·	14.9	15.3	·	·
CCOc1ccc(N(C)S(=O)(=O)c2cc(-c3cc(C)no3)ccc2C)cc1	-0.7	1.6	64.6*	-1.4	-20.9
COCOCCn1cc(CN2CCS(=O)(=O)N(Cc3ccc(-c4ccc(Cl)nc4)cc3)C(CC(C)C)C2=O)nn1 (centres undefined)	·	12.3	48.8*	·	·
CN(C)S(=O)(=O)c1ccc(Nc2ccc(-c3ccc4c(c3)OCCO4)nn2)cc1	2.0	15.6	48.8*	2.8	-3.1
CCC(=O)N(CCCN(C)C)c1nc(-c2cc(OC)ccc2OC)cs1	0.0	3.6	-2.1	2.4	-4.1
CCC(CC)c1nnc(NC(=O)c2c(C)nn(Cc3ccccc3Cl)c2C)s1	8.7	41.5*	15.3	8.0	-18.7
Cc1ccc(C)c2[nH]c(=O)c(C(c3nnnn3Cc3ccccc3)N3CCc4ccccc4C3)cc12 (centres undefined)	-0.5	48.8*	41.8	-0.3	-2.7
CCCNC(=O)COC(=O)c1ccccc1OCC(=O)Nc1ccc(Br)cc1	0.3	1.1	-12.8	-0.9	7.3
Cc1ccc(-c2ccc(CN3C(CC(C)C)C(=O)N(Cc4cn(CCC5OCCCO5)nn4)CCS3(=O)=O)cc2)cc1 (centres undefined)	·	10.0	58.2*	·	·
CCC(CC)c1nnc(NC(=O)Cc2ccccc2[N+](=O)[O-])s1	15.2	49.5*	-8.9	14.5	-10.3
O=C(NCc1ccncc1)C(=O)Nc1nc(C23CC4CC(CC(C4)C2)C3)cs1	4.5	12.2	50.1*	0.8	-8.3
CC(C)c1ccc2c(c1)CCC1C(C)(CN)CCCC21C (centres undefined)	7.2	38.8*	5.9	7.0	-2.9
Cc1c(/C=N/NC(=O)c2ccc(O)cc2)c2ccccn2c1C(=O)c1ccc(F)cc1	-0.8	0.3	36.3	-0.7	5.8
O=C(Cc1ccccc1)Nc1nc(-c2ccc(F)c(F)c2)cs1	1.1	4.9	56.3*	-1.5	-13.5
CC(=O)Nc1sc(/C(C#N)=C\c2cccc(Cl)c2)nc1-c1ccc(C)cc1	5.1	32.7	52.2*	10.1	-3.0
COc1ccc(NC(=O)c2cc(-c3cc(F)ccc3OC(C)C)n[nH]2)c(C)c1	·	45.3*	85.6*	·	·
O=C(Nc1ccc(Oc2ccccc2)cc1)C1CCN(c2c3c(nc4ncnn24)CCC3)CC1	5.7	28.0	57.0*	7.0	-11.9
COC(=O)c1ccccc1NC(=O)COC(=O)c1ccccc1N=Nc1ccc(N(C)C)cc1	-1.0	6.1	-7.6	-1.2	-3.2

Screening data as filed in PubChem BioAssay.
